Results from ChEMBL document CHEMBL1141245, “Discovery of novel 1-arylmethyl pyrrolidin-2-yl ethanol amines as calcium-sensing receptor antagonists” (Bioorg Med Chem Lett, 2005).

Experiments:
[1] = target: T1, Extracellular calcium-sensing receptor (Homo sapiens, UniProt P41180); assay: Inhibition of intracellular calcium release in human TT cells containing calcium-sensing receptor by FLIPR; type: functional, cell-based
T1 sequence (P41180 whole entry): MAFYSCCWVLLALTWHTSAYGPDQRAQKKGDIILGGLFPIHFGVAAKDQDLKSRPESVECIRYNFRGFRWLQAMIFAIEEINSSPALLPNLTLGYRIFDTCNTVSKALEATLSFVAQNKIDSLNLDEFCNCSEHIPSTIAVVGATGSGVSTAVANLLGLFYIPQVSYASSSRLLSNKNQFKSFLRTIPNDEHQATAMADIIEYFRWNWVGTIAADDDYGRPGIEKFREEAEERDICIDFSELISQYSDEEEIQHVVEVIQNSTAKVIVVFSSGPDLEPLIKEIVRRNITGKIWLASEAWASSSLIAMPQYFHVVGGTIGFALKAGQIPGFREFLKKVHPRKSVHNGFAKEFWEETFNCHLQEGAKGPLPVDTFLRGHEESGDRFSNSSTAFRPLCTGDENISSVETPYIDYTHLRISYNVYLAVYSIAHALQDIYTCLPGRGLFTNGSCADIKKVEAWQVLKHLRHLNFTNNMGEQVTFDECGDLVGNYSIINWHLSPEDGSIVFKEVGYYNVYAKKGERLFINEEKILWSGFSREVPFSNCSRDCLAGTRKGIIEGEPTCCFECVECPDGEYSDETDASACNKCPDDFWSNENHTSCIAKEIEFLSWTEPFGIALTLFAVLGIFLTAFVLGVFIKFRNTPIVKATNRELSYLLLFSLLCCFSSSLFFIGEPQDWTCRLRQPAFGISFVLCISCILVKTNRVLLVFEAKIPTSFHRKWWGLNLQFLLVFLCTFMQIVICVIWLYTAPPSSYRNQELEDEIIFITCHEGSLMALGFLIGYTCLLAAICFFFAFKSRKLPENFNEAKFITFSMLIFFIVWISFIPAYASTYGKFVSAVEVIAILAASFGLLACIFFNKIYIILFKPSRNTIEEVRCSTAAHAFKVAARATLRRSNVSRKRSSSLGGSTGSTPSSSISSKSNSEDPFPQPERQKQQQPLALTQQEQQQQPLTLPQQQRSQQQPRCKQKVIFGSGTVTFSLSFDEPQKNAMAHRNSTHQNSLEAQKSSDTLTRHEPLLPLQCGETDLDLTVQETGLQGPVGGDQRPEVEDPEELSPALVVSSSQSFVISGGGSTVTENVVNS
Summary of the method: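 Fluorescence-based intracellular Ca2+ mobilization, read on FLIPR, in human TT cells carrying endogenous calcium-sensing receptor. IC50 values are means of two experiments.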

[2] = target: T2, Extracellular calcium-sensing receptor (Rattus norvegicus, UniProt P48442); assay: Inhibition of extracellular calcium-induced inositol triphosphate generation in rat MTC cells expressing calcium-sensing receptor; type: functional, cell-based
T2 sequence (P48442 whole entry): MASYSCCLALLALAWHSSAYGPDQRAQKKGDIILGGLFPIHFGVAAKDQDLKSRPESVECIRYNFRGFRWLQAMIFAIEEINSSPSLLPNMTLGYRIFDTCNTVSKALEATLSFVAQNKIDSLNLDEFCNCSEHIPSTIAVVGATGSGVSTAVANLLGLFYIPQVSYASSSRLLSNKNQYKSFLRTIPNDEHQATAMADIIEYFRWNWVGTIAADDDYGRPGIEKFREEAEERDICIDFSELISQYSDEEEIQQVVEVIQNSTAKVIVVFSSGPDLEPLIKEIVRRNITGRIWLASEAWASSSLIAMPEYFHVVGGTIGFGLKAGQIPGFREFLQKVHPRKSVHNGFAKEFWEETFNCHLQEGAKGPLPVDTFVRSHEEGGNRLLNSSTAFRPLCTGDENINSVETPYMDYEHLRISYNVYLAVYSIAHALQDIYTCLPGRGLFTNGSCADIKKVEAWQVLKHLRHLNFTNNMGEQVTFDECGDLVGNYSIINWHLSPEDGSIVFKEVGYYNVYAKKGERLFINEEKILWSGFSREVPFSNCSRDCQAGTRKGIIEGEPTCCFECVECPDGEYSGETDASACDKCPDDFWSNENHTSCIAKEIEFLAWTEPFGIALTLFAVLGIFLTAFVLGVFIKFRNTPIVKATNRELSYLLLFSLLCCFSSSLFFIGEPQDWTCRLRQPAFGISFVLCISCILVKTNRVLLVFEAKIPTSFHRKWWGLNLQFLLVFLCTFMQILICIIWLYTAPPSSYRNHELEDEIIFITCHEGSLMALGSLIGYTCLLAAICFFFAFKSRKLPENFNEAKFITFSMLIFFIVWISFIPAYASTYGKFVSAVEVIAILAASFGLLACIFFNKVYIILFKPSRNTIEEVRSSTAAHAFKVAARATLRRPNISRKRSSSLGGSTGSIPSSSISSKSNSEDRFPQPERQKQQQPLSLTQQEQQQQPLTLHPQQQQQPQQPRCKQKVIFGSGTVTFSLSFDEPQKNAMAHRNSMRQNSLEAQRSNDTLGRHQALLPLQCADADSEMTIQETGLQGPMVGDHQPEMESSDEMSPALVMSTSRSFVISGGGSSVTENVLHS

SMILES | IC50 [1] | IC50 [2]
CC(C)(Cc1ccc2ccccc2c1)NC[C@@H](O)[C@H]1CCCN1Cc1cccc(C(=O)O)c1 | 6840 nM | –
CC(C)(Cc1ccc2ccccc2c1)NCCCOc1cccc(Cl)c1C#N | 880 nM | –
CC(C)(Cc1ccc(F)cc1)NC[C@@H](O)COc1ccc(OC(F)(F)F)cc1 | 3300 nM | –
CC(C)(Cc1ccc2ccccc2c1)NC[C@@H](O)[C@H]1CCCN1Cc1cccc(F)c1F | 360 nM | –
CN(C[C@@H](O)COc1cccc(Cl)c1C#N)C(C)(C)Cc1ccc2ccccc2c1 | 270 nM | –
CC(C)(Cc1cc2ccccc2s1)NC[C@@H](O)[C@H]1CCCN1Cc1cccc(C#N)c1 | 270 nM | –
N#Cc1c(Cl)cccc1OC[C@H](O)CNc1ccc2ccccc2c1 | 4600 nM | –
CC(C)(Cc1nc2ccccc2s1)NC[C@@H](O)[C@H]1CCCN1Cc1cccc(C#N)c1 | 1350 nM | –
COc1cccc(CN2CCC[C@@H]2[C@H](O)CNC(C)(C)Cc2ccc3ccccc3c2)c1O | 1560 nM | –
CC(C)(Cc1ccc2ccccc2c1)NC[C@@H](O)[C@H]1CCCN1Cc1cccc([N+](=O)[O-])c1O | 140 nM | –
CC(C)(Cc1ccc2ccccc2c1)NC[C@@H](O)[C@H]1CCCN1Cc1ccccc1C#N | 340 nM | –
CC(C)(Cc1ccc(F)cc1)NC[C@@H](O)CSc1cccc(Cl)c1Cl | 6180 nM | –
CC(C)(Cc1csc2ccccc12)NC[C@@H](O)[C@H]1CCCN1Cc1cccc(C#N)c1 | 1000 nM | –
CC(C)(Cc1ccc2ccccc2c1)NC[C@@H](O)[C@H]1CCCN1Cc1cccc(O)c1 | 1160 nM | –
COc1ccc(CC(C)(C)NCC(O)COc2ccc(S(C)(=O)=O)c(C)c2)cc1 (centres undefined) | 11400 nM | –
CC(C)(Cc1nc2ccccc2[nH]1)NC[C@@H](O)[C@H]1CCCN1Cc1cccc(C#N)c1 | 2840 nM | –
CC(C)(Cc1ccc2ccccc2c1)NC[C@@H](O)[C@H]1CCCN1C(=O)c1cccc(C#N)c1 | 8430 nM | –
COc1ccc(CC(C)(C)NC[C@@H](O)[C@H]2CCCN2Cc2cccc(C#N)c2)cc1 | 2670 nM | –
CC(C)(Cc1ccc2ccccc2c1)NC[C@@H](O)[C@H]1CCCN1Cc1cccc(F)c1 | 750 nM | –
CC(C)(Cc1ccc(F)cc1)NC[C@@H](O)COc1cccc(Cl)c1C#N | 600 nM | –
CC(C)(Cc1ccc2ccccc2c1)NC[C@@H](O)[C@H]1CCCN1Cc1cccc(C#N)c1 | 190 nM | 2200 nM

SMILES | IC50 [1] | IC50 [2]
CC(C)(Cc1ccc2ccccc2c1)NC[C@@H](O)[C@H]1CCCN1Cc1cccc(Br)c1 | 1570 nM | –
CC(C)(Cc1ccc2ccccc2c1)NC[C@@H](O)COc1ccccc1C#N | 30 nM | –
CC(C)(Cc1ccc2ccccc2c1)NC[C@@H](O)[C@H]1CCCN1Cc1ccccc1[N+](=O)[O-] | 160 nM | –
CC(C)(Cc1ccc2ccccc2c1)NC[C@H](O)COc1cccc(Cl)c1C#N | 50 nM | –
CC(C)(Cc1cc2ccccc2[nH]1)NC[C@H](O)COc1ccccc1C#N | 100 nM | –
CC(C)(Cc1ccc2ccccc2c1)NC[C@@H](O)[C@H]1CCCN1Cc1cccc(-c2ccccc2)c1 | 2470 nM | –
CC(C)(Cc1ccc2ccccc2c1)NC[C@H](O)[C@H]1CCCN1Cc1ccccc1C#N | 1270 nM | –
COc1ccc(CC(C)(C)NC[C@H](O)COc2cccc(OC)c2)cc1 | 1390 nM | –
N#Cc1c(Cl)cccc1OC[C@H](O)CNCCc1ccc2ccccc2c1 | 3860 nM | –
CC(C)(Cc1ccc2ccccc2c1)NC[C@@H](O)[C@H]1CCCN1Cc1cccc(Cl)c1C#N | 240 nM | –
CC(C)(Cc1ccc2ccccc2c1)NC[C@@H](O)[C@H]1CCCN1Cc1cccc(F)c1O | 140 nM | 2560 nM
CC(C)(Cc1cc2ccccc2[nH]1)NC[C@@H](O)[C@H]1CCCN1Cc1cccc(C#N)c1 | 440 nM | –
COc1cccc(CN2CCC[C@@H]2[C@H](O)CNC(C)(C)Cc2ccc3ccccc3c2)c1 | 1190 nM | –
CC(C)(Cc1cc2ccccc2s1)NC[C@H](O)COc1ccccc1C#N | 60 nM | –
CC(C)(Cc1ccc2ccccc2c1)NC[C@@H](O)[C@H]1CCCN1Cc1ccccc1O | 970 nM | –
CC(C)(Cc1ccc2ccccc2c1)NC[C@@H](O)[C@H]1CCCN1Cc1ccc(C#N)cc1 | 250 nM | –
CC(C)(Cc1ccc2ccccc2c1)NC[C@@H](O)[C@H]1CCCN1Cc1cccc([N+](=O)[O-])c1 | 140 nM | –
CC(C)(Cc1ccc2ccccc2c1)NC[C@@H](O)[C@H]1CCCN1Cc1ccc([N+](=O)[O-])cc1 | 790 nM | –
CC(C)(Cc1ccccc1)NC[C@H](O)COc1ccccc1S(C)(=O)=O | 9430 nM | –
CC(C)(Cc1ccc2ccccc2c1)NC[C@@H](O)COc1cccc(Cl)c1C#N | 50 nM | 530 nM
